Measured values of several laboratories.
Protocols differ between the studies behind these lines.
Target: Fibroblast growth factor receptor 1 (FGFR1, Homo sapiens, UniProt P11362)

Compound	assay	conditions	remaining binding
COc1ncc2cc3ccccc3nc2c1C#N	cell-free assay, competition with immobilised ligand	5 µM	73%
COc1cnc(Nc2cccc(S(N)(=O)=O)c2)nc1N1CCN(c2ccccc2)CC1	binding, competition with immobilised ligand	1 µM	100%
O=C(c1ccc(Nc2ncc(Cl)c(-c3cc4ccccc4s3)n2)cc1)N1CCC(N2CCCC2)CC1	binding, competition with immobilised ligand	1 µM	36%
C[C@@H](c1ccc(-n2cnc3c(N)ncnc32)cc1)N1CCc2nn(C)c(Cc3ccccc3)c2C1=O	binding, competition with immobilised ligand	0.1 µM	94%
O=C(NCCCN1CCOCC1)c1ccc(Nc2ncc(Cl)c(-c3ccc(Cl)s3)n2)cc1	binding, competition with immobilised ligand	1 µM	27%
c1cncc(-c2cccc(Nc3nccc(NC4CCCCC4)n3)c2)c1	binding, competition with immobilised ligand	10 µM	14%
Cc1nc(C2CCN(C(=O)c3ccc(OC(F)(F)F)cc3N)CC2)c2ncc(N3CCN(C)CC3)cc2n1	cell-free assay, competition with immobilised ligand	1 µM	100%
C=CC(=O)N1CCC(C(=O)NCC(=O)N2CCN(c3nc(-c4cnc(N)nc4C(F)F)nc(N4CCOCC4)n3)CC2)CC1	binding, competition with immobilised ligand	1 µM	100%
C[C@@H]1CCN(c2nccc(-c3cnn4ncccc34)n2)C1	binding	1 µM	100%
Cc1cnc(Nc2ccc(C(=O)N3CCC(N4CCCC4)CC3)cc2)nc1-c1cc2ccccc2s1	binding, competition with immobilised ligand	1 µM	10%
CN(CCCC(F)(F)F)c1nccc(-c2cnn3ncccc23)n1	binding	1 µM	46%
CCN1CCN(Cc2ccc(C(=O)Nc3ccc(C)c(Oc4ccc5c(c4)CC(=O)N5)c3)cc2C(F)(F)F)CC1	binding, competition with immobilised ligand	1 µM	78%
CN(C)C(=O)Cn1cc(-c2nc([C@@](C)(c3ccc(-c4cnc(N)nc4)cc3)C3CC3)no2)cn1	cell-free assay, competition with immobilised ligand	1 µM	95%
Cc1cnn2ncc(-c3ccnc(N(C)C)n3)c2c1	binding	1 µM	100%
CO[C@H]1CC[C@H](CNc2ccc(S(=O)(=O)NC(=O)c3ccc(N4CCN(CC5=C(c6ccc(Cl)cc6)CC(C)(C)CC5)CC4)cc3Oc3cnc4[nH]ccc4c3)cc2[N+](=O)[O-])CC1	cell-free assay, competition with immobilised ligand	1 µM	68%
CC1CCCN1c1nccc(-c2cnn3ncccc23)n1 (stereo not shown)	binding	1 µM	100%
C[C@H](NC(=O)c1cnc2n1[C@](C)(Cc1ccc(C#N)cc1)C(=O)N2c1cc(Cl)c(F)c(Cl)c1)C(=O)NC1(c2ccccn2)CC1	cell-free assay, competition with immobilised ligand	1 µM	100%
O=C(NCC1CCOCC1)c1n[nH]cc1NC(=O)c1c(F)cccc1F	binding, competition with immobilised ligand	1 µM	100%
C[C@@H]1CN(c2cc(-c3nn(C)c4ccc(OC5(C)CC5)cc34)ncn2)C[C@H](C)O1	cell-free assay, competition with immobilised ligand	1 µM	100%
CN(C)c1nccc(-c2cnn3ncccc23)n1	binding	1 µM	100%
CN(C)c1ncnc(-c2ccc3nc(Nc4cc(CN5CCN(C(=O)CC(F)(F)F)CC5)ccn4)[nH]c3c2)c1Cl	cell-free assay, competition with immobilised ligand	1 µM	100%
N[C@@H]1CCN(c2nccc(-c3cnn4ncccc34)n2)C1	binding	1 µM	96%
